Common to all, as to assay type: cell-based
Data set [1] has as its system Raji. Description: Inhibition of TPA-induced EBV-early antigen activation in human Raji cells assessed as EA activation at 1000 mol ratio relative to TPA. More on the design: scale not given: the % may be the effect or the level left. Conditions: human gammaherpesvirus 4.
The test system of data set [2] is Raji. Description: Inhibition of TPA-induced EBV-early antigen activation in human Raji cells assessed as EA activation at 500 mol ratio relative to TPA. Details: scale not given: the % may be the effect or the level left. Conditions: human gammaherpesvirus 4.
The subject of data set [3] is Raji. Description: Inhibition of TPA-induced EBV-early antigen activation in human Raji cells assessed as EA activation at 100 mol ratio relative to TPA. Details: scale not given: the % may be the effect or the level left. Conditions: human gammaherpesvirus 4.
Data set [4] concerns Raji. Description: Inhibition of TPA-induced EBV-early antigen activation in human Raji cells assessed as EA activation at 10 mol ratio relative to TPA. Conditions: human gammaherpesvirus 4. Details: scale not given: the % may be the effect or the level left.
For data set [5], the system named is Raji. Description: Cytotoxicity against human Raji cells at 1000 mol ratio by trypan blue staining method. The method, boiled down:
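Viability was assessed by trypan blue staining in Raji cells treated as in the EBV-EA assay: 48 h at 37 °C with n-butyric acid 4 mM, TPA and test compound in DMSO. Results are expressed as percent viable cells.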

Structures are written as SMILES.

The results in this text go back to ChEMBL document CHEMBL1150626, “Interiotherins C and D, two new lignans from Kadsura interior and antitumor-promoting effects of related neolignans on Epstein-Barr virus activation” (J Nat Prod, 2002).

Regarding `C/C=C(/C)C(=O)O[C@H]1c2cc3c(c(OC)c2-c2c(cc4c(c2OC)OCO4)C[C@H](C)[C@]1(C)O)OCO3` [INTERIOTHERIN B], the Activity is 11.6% in the data set on Raji [1]; 57.2% in the data set on Raji [2]; 80.3% with Raji [3]; 100% with Raji [4]; 60% with Raji [5].

On to `COc1c2c(cc3c1-c1c(cc4c(c1OC)OCO4)C[C@H](C)[C@H](C)C3)OCO2` [SCHISANDRIN C], for which the Activity with Raji [1] worked out at 2.6%; in the data set with Raji [2], 50.7%; in the data set with Raji [3], 73.6%; in the data set with Raji [4] it was 92.1%; with Raji [5], 70%.

Take `COc1cc2c(c(OC)c1OC)-c1c(cc3c(c1OC)OCO3)C[C@H](C)[C@](C)(O)[C@H]2OC(=O)c1ccccc1` [GOMISIN C]: the Activity in the data set with Raji [1] was found to be 19.7%; with Raji [2], 60.2%; in the data set with Raji [3] it was 87.4%; in the data set on Raji [4], 100%; with Raji [5], 60%.

With `C/C=C(/C)C(=O)O[C@H]1c2cc3c(c4c2[C@]2(CO4)C(=CC(=O)C(OC)=C2OC)C[C@@H](C)[C@H]1C)OCO3` [INTERIORIN], the Activity was determined as 13.5% in the data set with Raji [1]; 52% with Raji [2]; 77.4% in the data set with Raji [3]; 100% in the data set on Raji [4]; 60% in the data set with Raji [5].

For the compound `C/C=C(/C)C(=O)O[C@H]1c2cc3c(c(OC)c2-c2c(cc4c(c2OC)OCO4)C[C@H](C)[C@@H]1C)OCO3` [ANGELOYLGOMISIN R], the Activity in the data set on Raji [1] amounted to 10.6%; with Raji [2], 55.6%; with Raji [3] it was 79%; with Raji [4], 100%; in the data set on Raji [5], 60%.

As for `COc1cc2c(c(OC)c1OC)-c1c(cc3c(c1OC)OCO3)[C@@H]1O[C@H]2[C@@H](C)[C@H]1C` [NEOKADSURANIN], the Activity came to 4.7% in the data set with Raji [1]; 51.6% with Raji [2]; 72.9% with Raji [3]; 92.6% in the data set with Raji [4]; 70% with Raji [5].

Turning to `C/C=C(/C)C(=O)O[C@H]1c2cc3c(c4c2[C@@]2(CO4)C(=O)C(=O)C(OC)=C/C2=C/[C@@H](C)[C@H]1C)OCO3` [INTERIOTHERIN D], the Activity in the data set on Raji [1] turned out to be 11.5%; in the data set on Raji [2], 55.8%; in the data set with Raji [3], 75%; with Raji [4], 94.8%; with Raji [5] it was 60%.

With `C/C=C(/C)C(=O)O[C@H]1c2cc3c(c4c2C(C(=O)C(=O)OC)(CO4)/C(=C/C(=O)OC)C[C@@H](C)[C@H]1C)OCO3` (stereo not given in full) [HETEROCLITIN F], the Activity in the data set on Raji [1] stood at 16.5%; with Raji [2], 58.9%; in the data set with Raji [3], 82.4%; in the data set on Raji [4], 100%; with Raji [5] it was 60%.

In the case of `C/C=C(/C)C(=O)O[C@H]1c2cc(OC)c(OC)c(OC)c2-c2c(cc3c(c2OC)OCO3)[C@H](OC(C)=O)[C@H](C)[C@@H]1C` [INTERIOTHERIN C], the Activity stood at 16% in the data set with Raji [1]; 59% in the data set with Raji [2]; 78.9% in the data set on Raji [3]; 100% in the data set with Raji [4]; 60% in the data set on Raji [5].

For `C/C=C(/C)C(=O)O[C@H]1c2cc3c(c4c2[C@@]2(CO4)C(=O)C(OC)=C(OC)C=C2C[C@@H](C)[C@H]1C)OCO3` [HETEROCLITIN D], the Activity in the data set with Raji [1] worked out at 9.4%; with Raji [2], 54.7%; in the data set with Raji [3] it was 76.2%; in the data set with Raji [4], 100%; with Raji [5], 70%.

On to `COc1cc2c(c(OC)c1OC)-c1c(cc3c(c1OC)OCO3)C[C@H](C)[C@@](C)(O)C2` [GOMISIN A], for which the Activity in the data set with Raji [5] is 70%.

For `COc1cc2c(c(OC)c1OC)-c1c(cc3c(c1OC)OCO3)[C@H](OC(=O)c1ccccc1)[C@@](C)(O)[C@@H](C)C2` [GOMISIN G], the Activity came to 18.9% in the data set on Raji [1]; 59.2% in the data set on Raji [2]; 81.4% in the data set on Raji [3]; 100% in the data set on Raji [4]; 60% with Raji [5].

Consider `COc1cc2c(c(OC)c1OC)-c1c(cc3c(c1OC)OCO3)[C@H](OC(C)=O)[C@H](C)[C@H](C)C2` [KADSURIN], for which the Activity was 15% in the data set on Raji [1]; 58.3% with Raji [2]; 79.9% with Raji [3]; 100% with Raji [4]; 60% in the data set with Raji [5].

For `COc1c2c(cc3c1-c1c(cc4c(c1OC)OCO4)[C@H](OC(=O)c1ccccc1)[C@@H](C)[C@@H](C)C3)OCO2` [INTERIOTHERIN A], the Activity in the data set on Raji [1] turned out to be 18.3%; in the data set on Raji [2], 60.1%; in the data set with Raji [3], 85.7%; with Raji [4], 100%; with Raji [5], 60%.

On to `COc1cc2c(c(OC)c1OC)-c1c(cc3c(c1OC)OCO3)C[C@H](C)[C@](C)(O)C2`, for which the Activity in the data set on Raji [1] was found to be 7.1%; in the data set with Raji [2] it was 52.5%; in the data set with Raji [3], 78.3%; in the data set on Raji [4], 96.6%.
